# From ChEMBL document CHEMBL1131314, “New cyclooxygenase-2/5-lipoxygenase inhibitors. 1. 7-tert-buty1-2,3-dihydro-3,3-dimethylbenzofuran derivatives as gastrointestinal safe antiinflammatory and analgesic agents: discovery and variation of the 5-keto substituent” (J Med Chem, 1998)
# Key:
# [1] = molecular target: T1, Prostaglandin G/H synthase 2 (Homo sapiens, UniProt P35354)
# T1 sequence (P35354 whole entry): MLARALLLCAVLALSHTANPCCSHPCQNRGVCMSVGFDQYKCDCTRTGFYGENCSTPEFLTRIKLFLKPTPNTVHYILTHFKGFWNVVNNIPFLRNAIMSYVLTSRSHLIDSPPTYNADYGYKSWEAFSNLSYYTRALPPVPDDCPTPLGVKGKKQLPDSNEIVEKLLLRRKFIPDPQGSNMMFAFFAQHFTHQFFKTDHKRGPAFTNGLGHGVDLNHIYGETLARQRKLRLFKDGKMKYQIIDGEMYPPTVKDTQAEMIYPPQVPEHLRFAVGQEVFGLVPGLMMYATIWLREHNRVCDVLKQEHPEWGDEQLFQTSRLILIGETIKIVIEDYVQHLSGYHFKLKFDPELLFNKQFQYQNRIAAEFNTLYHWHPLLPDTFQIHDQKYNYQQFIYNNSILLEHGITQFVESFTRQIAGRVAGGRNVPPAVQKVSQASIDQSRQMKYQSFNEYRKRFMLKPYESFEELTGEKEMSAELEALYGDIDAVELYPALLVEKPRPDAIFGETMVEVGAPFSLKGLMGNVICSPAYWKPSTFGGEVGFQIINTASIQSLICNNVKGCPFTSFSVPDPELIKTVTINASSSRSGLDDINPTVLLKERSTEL
# [2] = molecular target: T2, Prostaglandin G/H synthase 1 (Homo sapiens, UniProt P23219); experiment: Concentration (in uM) to inhibit 50% of Prostaglandin G/H synthase 1 (COX-1) and is expressed in IC50.
# T2 sequence (P23219 whole entry): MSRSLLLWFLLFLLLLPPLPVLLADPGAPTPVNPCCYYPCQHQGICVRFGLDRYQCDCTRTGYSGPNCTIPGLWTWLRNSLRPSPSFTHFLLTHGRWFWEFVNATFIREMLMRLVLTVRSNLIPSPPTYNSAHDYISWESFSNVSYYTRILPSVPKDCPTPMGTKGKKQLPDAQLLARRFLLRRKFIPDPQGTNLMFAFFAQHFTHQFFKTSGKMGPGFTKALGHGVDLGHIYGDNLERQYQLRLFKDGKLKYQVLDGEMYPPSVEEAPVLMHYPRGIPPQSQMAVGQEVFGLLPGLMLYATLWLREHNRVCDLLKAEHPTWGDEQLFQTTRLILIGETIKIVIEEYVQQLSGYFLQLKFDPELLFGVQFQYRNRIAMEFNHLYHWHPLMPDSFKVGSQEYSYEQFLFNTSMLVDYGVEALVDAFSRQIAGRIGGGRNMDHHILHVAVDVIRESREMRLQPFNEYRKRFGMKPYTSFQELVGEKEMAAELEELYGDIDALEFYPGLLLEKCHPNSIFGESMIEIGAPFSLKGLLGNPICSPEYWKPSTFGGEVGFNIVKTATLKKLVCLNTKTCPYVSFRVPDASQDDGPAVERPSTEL
# Procedure, shortened: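 Human platelet microsomal fraction as enzyme, stored at -70 °C. Run 5 min at 37 °C, started by enzyme, stopped with HCl. PGF2α read by EIA, duplicates. IC50 taken from the percent-inhibition versus concentration curve.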
# Rattus norvegicus = experiment: Carrageenan paw edema index (CPE index) as ratio of the reduction in paw volume relative to tebufelone at a po (peroral) dose of 50 mg/kg.; type: functional
# Mus musculus [3] = experiment: % reduction in phenylquinone-induced abdominal constriction (PAC) at po (peroral) dose of 70 mg/kg in mice; type: functional, Abdomen
# Mus musculus [4] = organism: Mus musculus; experiment: The compound was tested for the concentration to inhibit 50% of phenylquinone-induced abdominal constriction (PAC).; type: functional; conditions: Abdomen
# [5] = molecular target: T2, Prostaglandin G/H synthase 1; experiment: Tested for selectivity for inhibition of human platelet derived COX-1 and recombinant human COX-2
# Procedure, shortened: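 COX-1 was microsomes from human platelet concentrate and COX-2 was a sonicated lysate of Sf9 cells infected with baculovirus carrying human COX-2 cDNA. Each enzyme was added to AA (33 µM) and SnCl2 (0.5 mg/mL) in 50 mM Tris-HCl pH 7.5 and run 5 min at 37 °C, then stopped with HCl. PGF2α was measured by EIA, in duplicate. The value is IC50 COX-1/IC50 COX-2.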
# [6] = molecular target: Arachidonate 5-lipoxygenase (Rattus norvegicus); experiment: The compound was tested for the concentration (in uM) to inhibit 50% of 5-Lipoxygenase (5-LOX) and is expressed in IC50.
# Mus musculus [7] = experiment: Compound was tested for % reduction in phenylquinone-induced abdominal constriction (PAC) at po (peroral) dose of 70 mg/kg in mice; type: functional; conditions: Abdomen
SMILES,IC50 [1] [nM],IC50 [2] [nM],CPE index (Rattus norvegicus),other results
CCCCC(=O)c1cc(C(C)(C)C)c2c(c1)C(C)(C)CO2,40,2000,,
CN(C)CCC(=O)c1cc(C(C)(C)C)c2c(c1)C(C)(C)CO2,,,0.32,
CSCC(=O)c1cc(C(C)(C)C)c2c(c1)C(C)(C)CO2,,,1.77,Reduction (Mus musculus [3]): 35%
CC(C)(C)c1cc(C(=O)c2ccccc2)cc2c1OCC2(C)C,7,150,,Reduction (Mus musculus [3]): 34%
CC(C)C(=O)c1cc(C(C)(C)C)c2c(c1)C(C)(C)CO2,,,1.25,ED50 (Mus musculus [4]): 22 mg/kg
C#CCCCC(=O)c1cc(C(C)(C)C)c(O)c(C(C)(C)C)c1 [TEBUFELONE],100,250,,
CC(C)(C)c1cc(C(=O)c2ccccc2Cl)cc2c1OCC2(C)C,,,0,
CC(C)(C)c1cccc2c1OCC2(C)C,,,0.31,
CC(C)=CC(=O)c1cc(C(C)(C)C)c2c(c1)C(C)(C)CO2,,,1.22,Reduction (Mus musculus [3]): 50%
CC(C)(C)c1cc(C(=O)C2CCCC2)cc2c1OCC2(C)C,,,0.65,Reduction (Mus musculus [3]): 56%
CC(C)CCCC(=O)c1cc(C(C)(C)C)c2c(c1)C(C)(C)CO2,4500,15000,0.36,Selectivity [5]: 3.3; IC50 [6]: 15 µM
CC(C)(C)c1cc(C(=O)CC2CC2)cc2c1OCC2(C)C,,,1.06,
CC(C)(C)c1cc(C(=O)C2CC2)cc2c1OCC2(C)C,,,0.67,Reduction (Mus musculus [3]): 85%
C#CCCCC(=O)c1cc(C(C)(C)C)c2c(c1)C(C)(C)CO2,15,60,,
CC(C)(C)c1cc(C(=O)CSCC2CC2)cc2c1OCC2(C)C,400,650,0.62,Reduction (Mus musculus [3]): 54%; Selectivity [5]: 1.6
CC(C)(C)c1cc(C(=O)CS(=O)(=O)CC2CC2)cc2c1OCC2(C)C,2000,5000,0,Selectivity [5]: 2.5
CCC(=O)c1cc(C(C)(C)C)c2c(c1)C(C)(C)CO2,,,1.14,ED50 (Mus musculus [4]): 20 mg/kg
C[S+]([O-])CC(=O)c1cc(C(C)(C)C)c2c(c1)C(C)(C)CO2 (centres undefined),,,1.01,ED50 (Mus musculus [4]): 20 mg/kg

SMILES,IC50 [1] [nM],IC50 [2] [nM],CPE index (Rattus norvegicus),other results
CC(C)(C)c1cc(C(=O)/C=C/CC2CC2)cc2c1OCC2(C)C,250,800,0.18,
CC(=O)c1cc(C(C)(C)C)c2c(c1)C(C)(C)CO2,,,0.92,Reduction (Mus musculus [3]): 78%
CN(CC(=O)c1cc(C(C)(C)C)c2c(c1)C(C)(C)CO2)CC1CC1,2500,30000,0.38,
CSCCC(=O)c1cc(C(C)(C)C)c2c(c1)C(C)(C)CO2,,,0.7,
CC(C)(C)c1cc(C(=O)C[S+]([O-])CC2CC2)cc2c1OCC2(C)C (centres undefined),4000,20000,0.04,Selectivity [5]: 5
CC(C)(C)c1cc(C(=O)c2ccc(F)cc2)cc2c1OCC2(C)C,,,0.52,
CC(=O)SCC(=O)c1cc(C(C)(C)C)c2c(c1)C(C)(C)CO2,,,0.95,Reduction (Mus musculus [3]): 64%
CCCCCC(=O)c1cc(C(C)(C)C)c2c(c1)C(C)(C)CO2,90,> 10000,0.4,Selectivity [5]: > 111
CC(C)(C)c1cc(C(=O)CCCC2CC2)cc2c1OCC2(C)C,220,7000,,
CC(O)c1cc(C(C)(C)C)c2c(c1)C(C)(C)CO2 (centres undefined),,,0,
CCCC(=O)c1cc(C(C)(C)C)c2c(c1)C(C)(C)CO2,95,95,,Reduction (Mus musculus [3]): 85%
CC(C)(Cl)CC(=O)c1cc(C(C)(C)C)c2c(c1)C(C)(C)CO2,100,1000,1.2,ED50 (Mus musculus [7]): 16 mg/kg; IC50 [6]: 8 µM
CC(C)(C)c1cc(C(=O)C2CCCCC2)cc2c1OCC2(C)C,,,0.36,
COCCOCC(=O)c1cc(C(C)(C)C)c2c(c1)C(C)(C)CO2,,,0.52,
CC(C)(C)C(=O)c1cc(C(C)(C)C)c2c(c1)C(C)(C)CO2,,,0.3,
CC(=O)OCC(=O)c1cc(C(C)(C)C)c2c(c1)C(C)(C)CO2,,,0.21,
CC(C)(C)c1cc(C(=O)CCC2CC2)cc2c1OCC2(C)C,,,0.18,Reduction (Mus musculus [3]): 58%
CC(C)(C)c1cc(C(=O)CS(C)(=O)=O)cc2c1OCC2(C)C,,,0,
